The source made the active and inactive calls. The rule behind the calls is not given here.
Legend:
[1] = tested on: A549; assay: Cytotoxicity against human A549 cells at 100 uM after 72 hrs by CellTiter-Glo luminescence assay; assay type: functional; settings: A549, 72 h
In short: (§1)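 1250 cells per well in serum-free medium (F12 for CHO-K1 and A549, DMEM for M14). Compounds given as 10-point 1:3 serial dilutions from a 300 µM stock, plus a gefitinib control. Incubated 72 h at 37 °C, 5% CO2. CellTiter-Glo added for 15 min at room temperature, then luminescence read. Viability normalized to media-only wells (0%) and 1% DMSO wells (100%). Run in triplicate.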

[2] = Cytotoxicity against CHOK1 cells at 100 uM after 72 hrs by CellTiter-Glo luminescence assay; assay type: cell-based, Cricetulus griseus; settings: chinese hamster, CHO-K1 cells; read-out: INH; in short: as §1
[3] = tested on: M14; assay: Cytotoxicity against human M14 cells at 100 uM after 72 hrs by CellTiter-Glo luminescence assay; assay type: functional; settings: M14, 72 h; in short: as §1
[4] = Cytotoxicity against CHOK1 cells after 72 hrs by CellTiter-Glo luminescence assay; assay type: cell-based; settings: Cricetulus griseus, CHO-K1, 72 h; in short: as §1
[5] = tested on: M14; assay: Cytotoxicity against human M14 cells after 72 hrs by CellTiter-Glo luminescence assay; assay type: functional, cell-based; settings: M14, 72 h; in short: as §1
[6] = tested on: A549; assay: Cytotoxicity against human A549 cells after 72 hrs by CellTiter-Glo luminescence assay; assay type: functional, cell-based; settings: A549, 72 h; in short: as §1
[7] = tested on: M14; assay: Cytotoxicity against human M14 cells assessed as cell viability after 4 hrs using GF-AFC as substrate by ApoTox-Glo triplex assay; assay type: functional, cell-based
In short: (§2)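 M14 #5 cells, 1250 per well in serum-free DMEM, pre-incubated 4 h at 37 °C, 5% CO2. Compounds added as 1:3 serial dilutions; incubated 4, 24, 48 and 72 h. Per time point, a reagent containing 400 µM GF-AFC (live-cell protease) and 400 µM bis-AAF-R110 (dead-cell protease) was added for 30 min at 37 °C, then fluorescence was read. Caspase-Glo 3/7 was added next, 30 min at room temperature, then luminescence.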

[8] = tested on: M14; assay: Induction of apoptosis human M14 cells assessed as caspase activity at 100 uM after 4 to 72 hrs using DEVD peptide as substrate by ApoTox-Glo triplex assay; assay type: functional, cell-based; in short: as §2

SMILES	inhibition at 100 µM [1]	cytotoxicity at 72 h, 100 µM [2]	inhibition at 100 µM [3]	also measured
CCC[C@@H]1CNC(=O)C(=O)N1C[C@@H]1CCCN1C[C@@H](Cc1ccc(O)cc1)N1C[C@H](Cc2ccc(O)cc2)N(CC2CCCC2)C(=O)C1=O	16%	19%	23%	–
CCC[C@@H]1CNC(=O)C(=O)N1C[C@@H]1CCCN1C[C@@H](Cc1ccc(O)cc1)N1C[C@@H](Cc2ccc(O)cc2)N(CC2CCCC2)C(=O)C1=O	14%	11%	25%	–
CCC[C@@H]1CNC(=O)C(=O)N1C[C@@H]1CCCN1C[C@@H](Cc1ccc(O)cc1)N1C[C@H](Cc2ccc(O)cc2)N(CC(CC)c2ccccc2)C(=O)C1=O (stereo partly drawn)	4%	48%	7%	–
CCC[C@@H]1CNC(=O)C(=O)N1C[C@@H]1CCCN1C[C@H](Cc1ccc(O)cc1)N1C[C@@H](Cc2ccc(O)cc2)N(CC(CC)c2ccccc2)C(=O)C1=O (stereo partly drawn)	–	0%	–	–
CCC[C@H]1CNC(=O)C(=O)N1C[C@@H]1CCCN1C[C@@H](CC1CCCCC1)N1C[C@H](Cc2ccc(O)cc2)N(CCC23CC4CC(CC(C4)C2)C3)C(=O)C1=O	–	–	–	IC50 [4]: > 50 µM; IC50 [5]: > 50 µM; IC50 [6]: > 50 µM
CCC[C@@H]1CNC(=O)C(=O)N1C[C@@H]1CCCN1C[C@H](Cc1ccc(O)cc1)N1C[C@@H](Cc2ccc(O)cc2)N(CC2CCCC2)C(=O)C1=O	5%	7%	3%	–
C[C@H](CCC(=O)O)C[C@H](C)C[C@H](C)C(=O)/C=C(\O)[C@H](C)C[C@H](C)C/C=C/[C@@H](C)[C@@H](O)[C@@H](C)[C@@H](O)C[C@@H]1CC[C@@](C)([C@H]2CC[C@@](C)([C@@H](C)O)O2)O1	–	–	–	Activity [7]: Dose-dependent effect; Activity [8]: inactive
